Laboratory results published in ChEMBL document CHEMBL1138544, “Solution-phase parallel synthesis and evaluation of anticonvulsant activity of N-substituted-3,4-dihydroisoquinoline-2(1H)-carboxamides” (2009).

How the values were obtained:
Mus musculus [1] = test: Anticonvulsant activity against audiogenic clonus seizures in ip dosed DBA/2 mouse epilepsy model administered 30 mins before auditory simulation; format: functional; conditions: DBA/2, ip
Summary of the method: (§1)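 DBA/2 mice (sound-seizure susceptible), 8e12 g, 22e25 days old, either sex, groups of 10. Vehicle or each dose given 30 min before auditory stimulation. Latency to and incidence of each seizure phase scored. ED50 for each phase taken from dose-response curves fitted by the Litchfield and Wilcoxon method.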

Mus musculus [2] = test: Anticonvulsant activity against audiogenic tonus seizures in ip dosed DBA/2 mouse epilepsy model administered 30 mins before auditory simulation; format: functional; conditions: DBA/2, ip; summary of the method: as §1

| Structure (SMILES) | ED50 (Mus musculus [1]) [mg/kg] | ED50 (Mus musculus [2]) [mg/kg] |
| --- | --- | --- |
| COc1cc2c(cc1OC)C(c1ccc(Br)cc1)N(C(=O)CN1CCCCC1)CC2 (centres undefined) | 5.99 | 3.86 |
| CCNC(=O)N1CCc2cc(OC)c(OC)cc2C1c1ccccc1 (centres undefined) | 32.5 | 11.9 |
| CCNC(=O)N1CCc2cc(OC)c(OC)cc2C1c1ccc(Cl)cc1 (centres undefined) | 30.4 | 14.2 |
| CCNC(=O)N1CCc2cc(OC)c(OC)cc2C1c1ccc(F)cc1 (centres undefined) | > 35 | > 35 |
| CCCCNC(=O)N1CCc2cc(OC)c(OC)cc2C1c1ccc(Cl)cc1 (centres undefined) | > 35 | 16.5 |
| CCCCNC(=O)N1CCc2cc(OC)c(OC)cc2C1c1ccc(F)cc1 (centres undefined) | > 35 | 13.7 |
| COc1cc2c(cc1OC)C(c1ccccc1)N(C(=O)NC(C)(C)C)CC2 (centres undefined) | 27.5 | 13.9 |
| COc1cc2c(cc1OC)C(c1ccc(Cl)cc1)N(C(=O)NC1CCCC1)CC2 (centres undefined) | > 35 | 12.1 |
| COc1cc2c(cc1OC)C(c1ccc(F)cc1)N(C(=O)NC(C)C)CC2 (centres undefined) | > 35 | 17.3 |
| CCCCNC(=O)N1CCc2cc(OC)c(OC)cc2C1c1ccccc1 (centres undefined) | 31.7 | 11 |
| COc1cc2c(cc1OC)C(c1ccc(Br)cc1)N(C(=O)NC(C)(C)C)CC2 (centres undefined) | > 35 | 16.9 |
| COc1cc2c(cc1OC)C(c1ccccc1)N(C(=O)NC1CCCCC1)CC2 (centres undefined) | 26.9 | 9.38 |
| CCCCNC(=O)N1CCc2cc(OC)c(OC)cc2C1c1ccc(Br)cc1 (centres undefined) | > 35 | 15.5 |
| COc1cc2c(cc1OC)C(c1ccc(Cl)cc1)N(C(=O)NC(C)(C)C)CC2 (centres undefined) | 30.6 | 13.8 |
| COc1cc2c(cc1OC)C(c1ccccc1)N(C(=O)NC1CCCC1)CC2 (centres undefined) | > 35 | 15.1 |
| COc1cc2c(cc1OC)C(c1ccc(Br)cc1)N(C(=O)NC1CCCCC1)CC2 (centres undefined) | > 35 | 19.3 |

| Structure (SMILES) | ED50 (Mus musculus [1]) [mg/kg] | ED50 (Mus musculus [2]) [mg/kg] |
| --- | --- | --- |
| CCCNC(=O)N1CCc2cc(OC)c(OC)cc2C1c1ccc(Cl)cc1 (centres undefined) | > 35 | 23.4 |
| CCCNC(=O)N1CCc2cc(OC)c(OC)cc2C1c1ccc(F)cc1 (centres undefined) | > 35 | 26.9 |
| COc1cc2c(cc1OC)C(c1ccccc1)N(C(=O)NC(C)C)CC2 (centres undefined) | > 35 | > 35 |
| COc1cc2c(cc1OC)C(c1ccc(Cl)cc1)N(C(=O)NC1CCCCC1)CC2 (centres undefined) | > 35 | 14.2 |
| COc1cc2c(cc1OC)C(c1ccc(Br)cc1)N(C(=O)NC1CCCC1)CC2 (centres undefined) | > 35 | 14.7 |
| COc1cc2c(cc1OC)C(c1ccc(Cl)cc1)N(C(=O)NC(C)C)CC2 (centres undefined) | > 35 | 26.1 |
| COc1cc2c(cc1OC)C(c1ccc(F)cc1)N(C(=O)NC1CCCC1)CC2 (centres undefined) | 27.7 | 7.24 |
| COc1cc2c(cc1OC)C(c1ccc(Br)cc1)N(C(=O)NC(C)C)CC2 (centres undefined) | > 35 | 23.6 |
| COc1cc2c(cc1OC)C(c1ccc(F)cc1)N(C(=O)NC(C)(C)C)CC2 (centres undefined) | > 35 | 18.7 |
| CCCNC(=O)N1CCc2cc(OC)c(OC)cc2C1c1ccc(Br)cc1 (centres undefined) | > 35 | 31.2 |
| COc1cc2c(cc1OC)C(c1ccc(F)cc1)N(C(=O)NC1CCCCC1)CC2 (centres undefined) | > 35 | > 35 |
| CCNC(=O)N1CCc2cc(OC)c(OC)cc2C1c1ccc(Br)cc1 (centres undefined) | > 35 | > 35 |
| CCCNC(=O)N1CCc2cc(OC)c(OC)cc2C1c1ccccc1 (centres undefined) | > 35 | 18.1 |
| COc1cc2c(cc1OC)C(c1ccc(Cl)cc1)N(C(C)=O)CC2 (centres undefined) | 2.25 | 1.22 |
| NCC1(CC(=O)O)CCCCC1 [GABAPENTIN] | > 35 | 21.5 |
| CCCC(CCC)C(=O)O [VALPROIC ACID] | 20.3 | 9.9 |
